PubChem BioAssay
Records with an inconclusive call do not appear. Active and inactive are the calls of the source.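 How the source made its calls, unless noted: active means viability increase at or above a cutoff of the median across tested compounds plus 3 SD (cut at about 8.5% in these data, passing the limit was not always enough); inconclusive means some gains above the cutoff, reason not given; inactive means the rest.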

Key:
[1] = OD615 S. cerevisiae growth inhibition, permissive medium, pilot counter-assay, permissive growth control for S. cerevisiae lifespan shortening project (AID 705;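 active means growth inhibition above 25% in both replicates, a cutoff set 3 SD above the mean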); settings: OD615, 24 h, at 10 µM, stronger effect = higher value
Outline: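 System: S. cerevisiae with engineered DeaD lifespan system / Measured by: absorbance (optical density) at 615 nm / Read-out: reduction in yeast growth (OD615) / Times: 4 h cell pre-growth, 24 h exposure at 30 °C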

[2] = Restrictive medium S. cerevisiae growth inhibition, OD615, pilot screen of yeast lifespan reduction project, restrictive growth control (AID 706;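 active means growth inhibition above a set limit, 3 SD over mean compound inhibition, in both replicates, cut at about 43% in these data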;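 further: modified DeaD lifespan yeast strain shifted to restrictive glucose medium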); settings: OD615, 48 h, at 10 µM, stronger effect = higher value
Outline: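 System: Engineered S. cerevisiae DeaD strain | Buffer or medium: Glucose-based CSMM-D restrictive medium | Schedule: 4 h pre-incubation, 48 h exposure at 30 °C | Technique: Optical density at 615 nm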

[3] = viability gain of MRP-1-high H69AR cells under doxorubicin, pilot screen, MRP-1 activator project, CellTiter-Glo, duplicate (AID 807); settings: H69AR viability with doxorubicin, CellTiter-Glo luminescence; at 10 µM; stronger effect = higher value;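 further: compound pretreatment 18-22 h then 72 h combined with doxorubicin; 0% = doxorubicin alone and 100% = vehicle without doxorubicin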
[4] = growth suppression of beta-catenin knockout HCT116, pilot screen, human colon tumor cells (AID 823;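 active means cell viability at or below a set limit in both duplicate runs, the limit being the all-compound median minus 4 SD, cut at about 23% in these data, passing the limit was not always enough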;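 further: 0% = wells killed by 20 µM Hyamine and 100% = untreated DMSO cell wells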); settings: CellTiter-Glo, 60 h, at 10 µM, stronger effect = lower value
[5] = growth suppression of PTEN-deleted HCT116, pilot screen, cell-based, HCT116 clonal line, CellTiter-Glo (AID 824;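 active means viability at or below 27.92% in each of two runs, the all-compound median minus 4 SD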;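 further: 0% = 20 µM Hyamine control and 100% = vehicle cell control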); settings: 60 h, at 10 µM, stronger effect = lower value
[6] = inhibitors of the yeast RAM network, pilot screen, dse1pr::URA3 reporter, 5-FOA selection (AID 869;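 active means inhibition over a set limit, the all-compound mean plus 3 SD, in both replicate runs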;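 further: 0% = DMSO wells with no growth and 100% = 10 µM 1-NA-PP1 with full growth; RAM network block rescues cells from 5-FOA so hits raise OD615 growth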); settings: S. cerevisiae dse1pr::URA3 5-FOA growth, OD615, 2 d; at 10 µM; stronger effect = higher value; strain carries analog-sensitive mutant Cbk1 kinase
[7] = RAM signaling pathway blockade in yeast – S. cerevisiae, Pdr1DBD-CYC8 efflux-inhibited sensitized strain, primary screen (AID 1298;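 active means RAM network inhibition above 8.4% in each of two replicates, 3 SD over the compound average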;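 further: 0% = DMSO untreated cells without growth and 100% = 10 µM 1-NA-PP1 full growth; higher means more yeast growth rescued from 5-FOA killing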); settings: S. cerevisiae cbk1-as DSE1-URA3 strain, 5-FOA growth OD615, 2 d; at 50 µM; stronger effect = higher value

Cc1cccc(OCCCCCNCCO)c1
inactive: growth inhibition [1] -16% | growth inhibition [2] -8.45% | viability increase [3] -0.72% | viability [4] 98.6% | viability [5] 94.6% | inhibition [6] 1.7% | RAM network inhibition [7] 0.57%

CCOC(=O)Cc1csc(SCn2nnc3ccccc3c2=O)n1
inactive: growth inhibition [1] -8.4% | growth inhibition [2] -9.13% | viability increase [3] 0.7% | viability [4] 94.8% | viability [5] 94.8% | inhibition [6] 2.31% | RAM network inhibition [7] 1.31%

CCCCCSc1nnc2c(n1)OC(C)N(C(C)=O)c1ccccc1-2 (configuration not stated)
inactive: growth inhibition [1] -10.3% | growth inhibition [2] -6.29% | viability increase [3] -4.28% | viability [4] 82.8% | viability [5] 86.5% | inhibition [6] 1.47% | RAM network inhibition [7] 2.22%

O=C(CCCOc1ccccc1)n1nnc2ccccc21
inactive: growth inhibition [1] -10.8% | growth inhibition [2] -9.88% | viability increase [3] -1.21% | viability [4] 98.9% | viability [5] 100% | inhibition [6] 0.75% | RAM network inhibition [7] 0.05%

Cc1oc(-c2cccs2)nc1CS(=O)CC(=O)NCCCN1CC(C)CC(C)C1 (configuration not stated)
inactive: growth inhibition [1] -8.47% | growth inhibition [2] -12.7% | viability increase [3] -1.75% | viability [4] 93.9% | viability [5] 92.4% | inhibition [6] 2.27% | RAM network inhibition [7] 3.39%

COc1ccc(-n2nnc3c(=O)n(CC(=O)N4CCC(Cc5ccccc5)CC4)cnc32)cc1
inactive: growth inhibition [1] 0.065% | growth inhibition [2] -3.95% | viability increase [3] -1.03% | viability [4] 80.2% | viability [5] 80.3% | inhibition [6] 2.54% | RAM network inhibition [7] 5.24%

O=C(NCc1nc2ccccc2[nH]1)c1cccs1
inactive: growth inhibition [1] -13.9% | growth inhibition [2] -1.7% | viability increase [3] 0.55% | viability [4] 105% | viability [5] 103% | inhibition [6] 2.04% | RAM network inhibition [7] 5.75%

Cc1ccc2c(CC(=O)O)coc2c1
inactive: growth inhibition [1] -5.59% | growth inhibition [2] 27.6% | viability increase [3] -0.46% | viability [4] 89.3% | viability [5] 97.5% | inhibition [6] -0.825% | RAM network inhibition [7] -1.05%

Cc1ccc2c(c1)C(c1ccccc1)N(C(=O)C(C)C)CC(=O)N2 (configuration not stated)
inactive: growth inhibition [1] -14.9% | growth inhibition [2] -15.6% | viability increase [3] -1.2% | viability [4] 102% | viability [5] 92.1% | inhibition [6] 1.64% | RAM network inhibition [7] 4.21%

CCC1(C)OC(=O)N2CCc3c(C)[nH]c4c(C)ccc(c34)C21C (configuration not stated)
inactive: growth inhibition [1] -14.7% | growth inhibition [2] -17.8% | viability increase [3] -1.6% | viability [4] 95.9% | viability [5] 91.3% | inhibition [6] 2.15% | RAM network inhibition [7] 1.06%

O=S(=O)(NCCc1csc(-c2cccnc2)n1)c1ccc(Cl)s1
inactive: growth inhibition [1] -15.7% | growth inhibition [2] 13.1% | viability increase [3] 0.96% | viability [4] 87.6% | viability [5] 85.5% | inhibition [6] 1.76% | RAM network inhibition [7] 3.12%

Cn1ccnc1-c1nc2ccccc2[nH]c1=O
inactive: growth inhibition [1] -6.04% | growth inhibition [2] -15.6% | viability increase [3] -1.95% | viability [4] 101% | viability [5] 95.5% | inhibition [6] -0.695% | RAM network inhibition [7] -0.73%

CCCCC(=O)Nc1nc2ccc3nc(C)sc3c2s1
inactive: growth inhibition [1] -25.8% | growth inhibition [2] -2.65% | viability increase [3] -0.78% | viability [4] 81.3% | viability [5] 87.2% | inhibition [6] 2.27% | RAM network inhibition [7] 0.32%

O=S(=O)(NC1CCCCC1NCc1ccco1)c1ccccc1 (configuration not stated)
inactive: growth inhibition [1] -9.75% | growth inhibition [2] -2.12% | viability increase [3] -4.92% | viability [4] 98% | viability [5] 92.6% | inhibition [6] 1.82% | RAM network inhibition [7] 6.55%

O=C(O)C1CCCCC1C(=O)NCc1cn2ccccc2n1 (configuration not stated)
inactive: growth inhibition [1] -16.1% | growth inhibition [2] -10.5% | viability increase [3] -1.38% | viability [4] 110% | viability [5] 93.7% | inhibition [6] 0.43% | RAM network inhibition [7] 9.11%

COc1ccc(C2C(C(=O)NCc3ccccn3)c3cc(OC)c(OC)cc3C(=O)N2C)cc1 (configuration not stated)
inactive: growth inhibition [1] -3.48% | growth inhibition [2] 1.16% | viability increase [3] -4.5% | viability [4] 98% | viability [5] 95.9% | inhibition [6] -0.135% | RAM network inhibition [7] 5.92%

Cn1c(=O)oc2cc(S(=O)(=O)NCc3ccco3)ccc21
inactive: growth inhibition [1] 2.12% | growth inhibition [2] 5.31% | viability increase [3] -4.38% | viability [4] 101% | viability [5] 93.8% | inhibition [6] 1.41% | RAM network inhibition [7] 3.2%

COc1ccc(N(CC(=O)N2CCN(c3ccccc3)CC2)S(=O)(=O)c2c(C)noc2C)cc1
inactive: growth inhibition [1] -9.29% | growth inhibition [2] -0.83% | viability increase [3] -4.48% | viability [4] 93.7% | viability [5] 85.6% | inhibition [6] 0.315% | RAM network inhibition [7] 3.7%

N=c1c2c3c(sc2nc2n1CCCCC2)CCCCC3
inactive: growth inhibition [1] -5.75% | growth inhibition [2] -13.7% | viability increase [3] -5.46% | viability [4] 67.7% | viability [5] 71.7% | inhibition [6] 0.715% | RAM network inhibition [7] 5.69%

O=C(Nc1ccc(Br)cc1)c1cnccn1
inactive: growth inhibition [1] -12.7% | growth inhibition [2] -21.8% | viability increase [3] -0.6% | viability [4] 98.1% | viability [5] 94.4% | inhibition [6] 1.59% | RAM network inhibition [7] 4.87%

O=C(O)CCn1c(-c2ccccc2)cc2c1CCCC2=O
inactive: growth inhibition [1] 1.65% | growth inhibition [2] -0.555% | viability increase [3] -0.35% | viability [4] 95.7% | viability [5] 95% | inhibition [6] 4.84% | RAM network inhibition [7] 0.47%

CCCc1cc(C(=O)Nc2cccnc2)no1
inactive: growth inhibition [1] 0.43% | growth inhibition [2] -0.16% | viability increase [3] -1.86% | viability [4] 100% | viability [5] 94.9% | inhibition [6] 0.915% | RAM network inhibition [7] -0.87%

O=C(Cn1cc2c(n1)CCCCC2)NC1CCCCCC1
inactive: growth inhibition [1] -9.25% | growth inhibition [2] -9.21% | viability increase [3] -3.6% | viability [4] 97.1% | viability [5] 89% | inhibition [6] 0.43% | RAM network inhibition [7] 0.21%

CCC(C)C1C(C#N)=C(N)Oc2n[nH]c(-c3ccccc3)c21 (configuration not stated)
inactive: growth inhibition [1] -4.81% | growth inhibition [2] -3.89% | viability increase [3] -2.23% | viability [4] 97.3% | viability [5] 94.3% | inhibition [6] 1.06% | RAM network inhibition [7] 5.9%

COc1ccc(OCC(=O)NC2CC(C)(C)NC(C)(C)C2)cc1
inactive: growth inhibition [1] 4.15% | growth inhibition [2] 2.14% | viability increase [3] 1.31% | viability [4] 103% | viability [5] 105% | inhibition [6] -0.405% | RAM network inhibition [7] 3.43%

O=C(c1cnn2ccccc12)N1CCc2ccccc21
inactive: growth inhibition [1] 0.67% | growth inhibition [2] -5.48% | viability increase [3] -2.13% | viability [4] 97.9% | viability [5] 91.9% | inhibition [6] 1.33% | RAM network inhibition [7] 1.54%

CC(c1ccccc1)C1C(C#N)=C(N)OC2=C1C(=O)CC(C)(C)C2 (configuration not stated)
active: RAM network inhibition [7] 25.6%
inactive: growth inhibition [1] -6.48% | growth inhibition [2] -7.79% | viability increase [3] -5.71% | viability [4] 78.4% | viability [5] 78.9% | inhibition [6] 1.78%

COc1ccc(Cl)cc1Nc1nc(N2CCCC2)nc(N2CCCC2)n1
inactive: growth inhibition [1] 2.74% | growth inhibition [2] 2.22% | viability increase [3] 0.95% | viability [4] 95.5% | viability [5] 93.3% | inhibition [6] 0.095% | RAM network inhibition [7] 6.43%

O=C(NCCc1ccc(S(=O)(=O)N2CCCC2)cc1)c1cccs1
inactive: growth inhibition [1] 2.67% | growth inhibition [2] 7.14% | viability increase [3] -1.73% | viability [4] 93.4% | viability [5] 90.2% | inhibition [6] 0.545% | RAM network inhibition [7] 6.32%

CC(C)CCOC(=O)C1C2C=CC3(CN(Cc4cccs4)C(=O)C13)O2 (configuration not stated)
inactive: growth inhibition [1] -9.53% | growth inhibition [2] 2.99% | viability increase [3] -0.61% | viability [4] 94.3% | viability [5] 91.2% | inhibition [6] 0.305% | RAM network inhibition [7] 2.76%

COc1ccc(C2C(C(=O)N3CC(C)CC(C)C3)c3ccccc3C(=O)N2C)cc1 (configuration not stated)
inactive: growth inhibition [1] -10.8% | growth inhibition [2] -4.94% | viability increase [3] -1.09% | viability [4] 96.7% | viability [5] 93% | inhibition [6] 0.305% | RAM network inhibition [7] 0.47%

CC(=O)c1c(C)oc(C)c1CSCc1ccc(C(=O)O)o1
inactive: growth inhibition [1] -4.54% | growth inhibition [2] 0.22% | viability increase [3] -2.16% | viability [4] 95.7% | viability [5] 97.9% | inhibition [6] 0.665% | RAM network inhibition [7] 3.55%

O=C1c2ccccc2C(=O)N1CSc1ncccn1
inactive: growth inhibition [1] 0.27% | growth inhibition [2] -7.91% | viability increase [3] -3.86% | viability [4] 87.4% | viability [5] 89.7% | inhibition [6] 1.09% | RAM network inhibition [7] 2.25%

N#C/C(=C1/CCCCCN1)c1nnc2n1CCCCC2
inactive: growth inhibition [1] -8.48% | growth inhibition [2] 2.4% | viability increase [3] -1.1% | viability [4] 102% | viability [5] 101% | inhibition [6] 0.985% | RAM network inhibition [7] 3.24%

COc1ccc(CN2CCN(C(=O)c3cccs3)CC2)cc1Br
inactive: growth inhibition [1] -11.5% | growth inhibition [2] -13.4% | viability increase [3] -1.27% | viability [4] 85.4% | viability [5] 87.9% | inhibition [6] 0.72% | RAM network inhibition [7] 2.53%

Cc1cccc(Nc2ncnc3nc[nH]c23)c1C
inactive: growth inhibition [1] -10.5% | growth inhibition [2] -8.69% | viability increase [3] -1.75% | viability [4] 103% | viability [5] 103% | inhibition [6] 2.98% | RAM network inhibition [7] 4.52%
